≈ marks a conversion by molar mass, not a printed value.
How the values were obtained:
Escherichia coli = experiment: Antimicrobial activity against Escherichia coli by broth dilution method; type: functional
Summary of the method: (§1)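 Broth dilution per NCCLS guidelines; compounds in DMSO (at most 5% of total volume) incubated with bacteria (Institut Pasteur strains) in PB medium, 37 °C, 24 h with stirring. Growth read as optical density at 630 nm. Triplicate, averaged. Where growth was absent, medium plated on rich solid medium to tell bacteriostatic from bactericidal.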

Micrococcus luteus = experiment: Antimicrobial activity against Micrococcus luteus by broth dilution method; type: functional; summary of the method: as §1
CCRF-CEM = experiment: Cytotoxicity against human wild type CEM cells after 72 hrs; type: functional, cell-based
Summary of the method: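 CCRF-CEM (CEM-WT) acute lymphoblastic leukemia cells grown in RPMI 1640 with L-glutamine, 10% FCS, penicillin/streptomycin, 5% CO2, 37 °C. Serial dilutions in medium (10^-4 to 1 mg/mL) added to 2 × 10^5 cells/mL without medium renewal. Cells counted with a particle counter over time. IC50 taken at 72 h; triplicate, averaged.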

SMILES	MIC (Escherichia coli)	MIC (Micrococcus luteus)	IC50 (CCRF-CEM)
CC1=CC2C(CC1)C(C)(C)OC21CC(=O)C=CC1=O (configuration not stated) [CONIDIONE]	> 2000 µM	> 2000 µM	–
Cc1ccc2c(c1)-c1cc(O)ccc1OC2(C)C [DIDEHYDROCONICOL]	> 2000 µM	510 µM (≈ 123 µg/mL)	–
CC1=C[C@@H]2c3cc(O)ccc3OC(C)(C)[C@@H]2CC1 [EPICONICOL]	> 2000 µM	130 µM (≈ 31.8 µg/mL)	60 µmol

Further lines, with some results ahead:

MIC (Escherichia coli)	MIC (Micrococcus luteus)	SMILES	IC50 (CCRF-CEM)
> 2000 µM	510 µM (≈ 125 µg/mL)	CC(C)=CCCC1(C)C=Cc2cc(O)ccc2O1 (configuration not stated) [CORDIACHROMENE A]	30 µM
> 2000 µM	> 2000 µM	COC(C)(C)[C@H]1CCC(C)=C[C@H]1c1cc(O)ccc1O [METHOXYCONIDIOL]	–

From ChEMBL document CHEMBL1158816, “Meroterpenes from the ascidian Aplidium aff. densum” (J Nat Prod, 2005)
